Broadly, the logP is a log measure of how a compound divides between an organic and an aqueous phase. Low values mean lower lipophilicity, high ones higher lipophilicity. Broadly, the IC50 is the concentration that inhibits the measured activity by half. A high value points to weaker potency.

Data set [1] is described as follows: Cytotoxicity against mouse macrophages assessed as cell death at 34.44 uM after 24 hrs by MTT colorimetric assay. The class given is cell-based. The following applies: macrophage. On the technique in general: Formazan colour is commonly taken as a measure of viable cells.
Data set [2] in a line: Partition coefficient, log p of the compound. The following applies: octanol/water. The class given is physicochemical.
The subject of data set [3] is Leishmania major. The data set is described as follows: Antileishmanial activity against Leishmania major MRHO/IR/75/ER promastigotes by MTT assay. It is filed as functional, organism-based. In short, it runs like this:
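L. major MRHO/IR/75/ER promastigotes from early log phase, 2×10^6/mL, in phenol red free RPMI 1640 with 10% FBS, 2 mM glutamine, pH ~7.2 and antibiotics. Exposed to serial drug dilutions for 24 h at 25 °C. MTT (0.5 mg/mL) added for 4 h at 37 °C, pellet dissolved in DMSO, A492 read. Two or more independent experiments in triplicate; IC50 by linear regression, means ± SD.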

For data set [4], the system named is Leishmania major. Briefly: Antileishmanial activity against Leishmania major amastigotes assessed as decrease in infectivity in mouse macrophages after 24 hrs. The class given is functional, organism-based.
Data set [5] has as its system Leishmania major. The data set is described as follows: Antileishmanial activity against Leishmania major amastigotes in mouse macrophages assessed as decrease in infectivity index after 24 hrs. It is filed as functional, organism-based.
The test system of data set [6] is Leishmania major. The data set is described as follows: Antileishmanial activity against Leishmania major MRHO/IR/75/ER amastigotes by Giemsa staining.
Data set [7] in a line: Cytotoxicity against mouse macrophages assessed as cell death at 11.75 uM after 24 hrs by MTT colorimetric assay. The class given is cell-based. The following applies: macrophage.
Data set [8] is described as follows: Cytotoxicity against mouse macrophages assessed as cell death at >50 uM after 24 hrs by MTT colorimetric assay. It is filed as cell-based. Particulars: macrophage.
A short description of data set [9]: Cytotoxicity against mouse macrophages assessed as cell death at 11.69 uM after 24 hrs by MTT colorimetric assay. Particulars: macrophage. The class given is cell-based.
Data set [10] is described as follows: Cytotoxicity against mouse macrophages assessed as cell death at 25 uM after 24 hrs by MTT colorimetric assay. The following applies: macrophage. It is filed as cell-based.
Data set [11] is described as follows: Cytotoxicity against mouse macrophages assessed as cell death at 26.22 uM after 24 hrs by MTT colorimetric assay. The class given is cell-based. The following applies: macrophage.
A short description of data set [12]: Cytotoxicity against mouse macrophages assessed as cell death at 10.73 uM after 24 hrs by MTT colorimetric assay. It is filed as cell-based. The following applies: macrophage.
The nature of data set [13]: Cytotoxicity against mouse macrophages assessed as cell death at 24.11 uM after 24 hrs by MTT colorimetric assay. The following applies: macrophage. The class given is cell-based.
A short description of data set [14]: Cytotoxicity against mouse macrophages assessed as cell death at 23.78 uM after 24 hrs by MTT colorimetric assay. It is filed as cell-based. Particulars: macrophage.
The nature of data set [15]: Cytotoxicity against mouse macrophages assessed as cell death at 24.69 uM after 24 hrs by MTT colorimetric assay. The following applies: macrophage. The class given is cell-based.
Data set [16] can be described thus: Cytotoxicity against mouse macrophages assessed as cell death at 13.19 uM after 24 hrs by MTT colorimetric assay. Particulars: macrophage. It is filed as cell-based.
A short description of data set [17]: Cytotoxicity against mouse macrophages assessed as cell death at 28.26 uM after 24 hrs by MTT colorimetric assay. The class given is cell-based. The following applies: macrophage.
Data set [18] is described as follows: Cytotoxicity against mouse macrophages assessed as cell death at 30 uM after 24 hrs by MTT colorimetric assay. The class given is cell-based. Particulars: macrophage. In short, it runs like this:
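Mouse peritoneal macrophages were seeded at 2×10^5 cells/well and allowed to adhere. Medium was then replaced with compound-containing medium and cells were incubated 24 h at 37 °C in humidified 5% CO2. Controls received medium plus DMSO. Viability was read by MTT. % cell death = (control viability − treated viability)/control viability. Values are means ± SD.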

Data set [19] is described as follows: Cytotoxicity against mouse macrophages assessed as cell death at 13.11 uM after 24 hrs by MTT colorimetric assay. It is filed as cell-based. The following applies: macrophage.
Data set [20] can be described thus: Cytotoxicity against mouse macrophages assessed as cell death at 19.18 uM after 24 hrs by MTT colorimetric assay. It is filed as cell-based. Particulars: macrophage.

Active and inactive are the calls of the source. No cut-off for these calls is given here.

As to `O=C(c1ccccc1Cl)N1CCN(c2nnc(-c3ccc([N+](=O)[O-])s3)s2)CC1`, the Activity in data set [1] was 6.1%. For the same compound, in [2], the logP was determined as 2.29. Besides, half-maximal inhibition in the data set on Leishmania major [3] (IC50) was put at 34.4 µM.
With `O=C(c1ccc(Cl)s1)N1CCN(c2nnc(-c3ccc([N+](=O)[O-])o3)s2)CC1`, the result in the data set on Leishmania major [4], with Leishmania major [5] and in the data set with Leishmania major [6] was Active. This compound also showed a log partition coefficient (logP) in data set [2] of 1.92. Further, in [7], the Activity turned out to be 7.6%. The IC50 with Leishmania major [3] stood at 11.8 µM.
As for `O=C(c1cccc(Cl)c1)N1CCN(c2nnc(-c3ccc([N+](=O)[O-])s3)s2)CC1`, the Activity in data set [8] was found to be 5.5%. This compound yielded a logP in data set [2] of 2.29. The compound further gave an IC50 in the data set with Leishmania major [3] of over 50 µM.
For `O=C(c1ccccc1)N1CCN(c2nnc(-c3ccc([N+](=O)[O-])o3)s2)CC1`, the Activity in data set [9] was 7.1%. Further, the result with Leishmania major [4], with Leishmania major [5] and with Leishmania major [6] was Active. In data set [2], this compound registered a logP of 2.17. The compound further returned an IC50 in the data set with Leishmania major [3] of 11.7 µM.
In the case of `O=C(c1ccccc1)N1CCN(c2nnc(-c3ccc([N+](=O)[O-])s3)s2)CC1`, in [10], the Activity is on record as 8.9%. In [2], this compound displayed a logP of 2.52. Further, in the data set on Leishmania major [3], 25 µM corresponded to half-maximal inhibition (IC50).
As to `O=C(c1ccc(Cl)cc1)N1CCN(c2nnc(-c3ccc([N+](=O)[O-])o3)s2)CC1`, in data set [11], the Activity is on record as 9.7%. This compound also gave a logP in data set [2] of 1.95. Besides, the IC50 in the data set with Leishmania major [3] came out at 26.2 µM.
`O=C(c1ccccc1Cl)N1CCN(c2nnc(-c3ccc([N+](=O)[O-])o3)s2)CC1`: the outcome in the data set with Leishmania major [4], in the data set with Leishmania major [5] and in the data set on Leishmania major [6] was Active. The logP in data set [2] turned out to be 1.95. In addition, the Activity in data set [12] came to 8.7%. It took 10.7 µM to reach half-maximal inhibition with Leishmania major [3] (IC50).
Turning to `O=C(c1ccc(Cl)cc1)N1CCN(c2nnc(-c3ccc([N+](=O)[O-])s3)s2)CC1`, the Activity in [13] stood at 7.2%. The compound also returned a logP in [2] of 2.29. Further, in the data set on Leishmania major [3], the IC50 came to 24.1 µM.
Consider `O=C(c1ccc(Cl)s1)N1CCN(c2nnc(-c3ccc([N+](=O)[O-])s3)s2)CC1`, for which, in [14], the Activity stood at 9.8%. In data set [2], this compound yielded a logP of 2.27. The IC50 with Leishmania major [3] was found to be 23.8 µM.
On to `O=C(c1ccc(Br)s1)N1CCN(c2nnc(-c3ccc([N+](=O)[O-])s3)s2)CC1`, for which the Activity in [15] is listed as 9.2%. Besides, in data set [2], the logP was determined as 2.57. In the data set on Leishmania major [3], this compound yielded an IC50 of 24.7 µM.
Consider `O=C(c1cccc(Cl)c1)N1CCN(c2nnc(-c3ccc([N+](=O)[O-])o3)s2)CC1`, for which the outcome in the data set on Leishmania major [4], in the data set with Leishmania major [5] and in the data set on Leishmania major [6] was Active. For the same compound, in [16], the Activity came to 9.7%. This compound returned a logP in data set [2] of 1.95. 13.2 µM corresponded to half-maximal inhibition in the data set with Leishmania major [3] (IC50).
For the compound `O=C(c1cccs1)N1CCN(c2nnc(-c3ccc([N+](=O)[O-])s3)s2)CC1`, the logP in data set [2] amounted to 1.13. The Activity in data set [17] stood at 8.7%. This compound displayed an IC50 in the data set with Leishmania major [3] of 28.3 µM.
For the compound MEGLUMINE ANTIMONATE, the Activity in [18] came to 40.4%.
Regarding `O=C(c1ccc(Br)s1)N1CCN(c2nnc(-c3ccc([N+](=O)[O-])o3)s2)CC1`, the result in the data set on Leishmania major [4], in the data set on Leishmania major [5] and with Leishmania major [6] was Active. Further, the logP in [2] turned out to be 2.22. This compound also returned a half-inhibitory concentration (IC50) with Leishmania major [3] of 13.1 µM. The Activity in [19] was 7.7%.
`O=C(c1cccs1)N1CCN(c2nnc(-c3ccc([N+](=O)[O-])o3)s2)CC1`: the Activity in data set [20] stood at 2.4%. The logP in data set [2] is 0.78. In the data set on Leishmania major [3], this compound yielded an IC50 of 19.2 µM.

(Values after ChEMBL document CHEMBL1149868, “Synthesis and in vitro anti-leishmanial activity of 1-[5-(5-nitrofuran-2-yl)-1,3,4-thiadiazol-2-yl]- and 1-[5-(5-nitrothiophen-2-yl)-1,3,4-thiadiazol-2-yl]-4-aroylpiperazines” (Bioorg Med Chem, 2008).)
